Experimental data published in ChEMBL document CHEMBL4020770, “Discovery of N-substituted-endo-3-(8-aza-bicyclo[3.2.1]oct-3-yl)-phenol and -phenyl carboxamide series of μ-opioid receptor antagonists” (Bioorg Med Chem Lett, 2017).

Key:
[1] = (§1) Half life in human liver microsomes; type: ADME, microsome; details: liver microsomes
Liver [2] = assay: (§2) Half life in rat liver microsomes; type: ADME, microsome; details: microsomes
[3] = molecular target: Kappa-type opioid receptor (Cavia porcellus, UniProt P41144); assay: Displacement of [3H]DPN from guinea pig kappa opioid receptor expressed in CHOK1 cell membranes
Sequence of Kappa-type opioid receptor (P41144 whole entry): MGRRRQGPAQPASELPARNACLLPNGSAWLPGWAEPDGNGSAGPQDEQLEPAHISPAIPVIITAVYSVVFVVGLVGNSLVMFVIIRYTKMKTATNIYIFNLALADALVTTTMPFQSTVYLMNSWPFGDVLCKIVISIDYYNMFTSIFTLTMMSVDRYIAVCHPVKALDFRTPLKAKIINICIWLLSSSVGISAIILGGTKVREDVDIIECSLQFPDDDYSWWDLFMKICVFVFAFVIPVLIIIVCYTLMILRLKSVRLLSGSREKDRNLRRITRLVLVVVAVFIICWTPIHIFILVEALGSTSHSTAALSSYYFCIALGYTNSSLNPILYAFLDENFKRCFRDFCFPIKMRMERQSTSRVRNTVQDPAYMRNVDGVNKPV
Procedure, shortened: (§3)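 Competition binding with the radioligand [3H]-DPN on membranes from CHO-K1 cells stably transfected with human recombinant μ or δ opioid receptor or guinea pig κ opioid receptor. Affinity is reported as pKi.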

[4] = (§4) Half life in dog liver microsomes; type: ADME, Canis lupus familiaris, microsome; details: liver microsomes
Mu-type opioid receptor = Mu-type opioid receptor (Homo sapiens, UniProt P35372); assay: Displacement of [3H]DPN from recombinant human mu opioid receptor expressed in CHOK1 cell membranes; procedure, shortened: as §3
Sequence of Mu-type opioid receptor (P35372 whole entry): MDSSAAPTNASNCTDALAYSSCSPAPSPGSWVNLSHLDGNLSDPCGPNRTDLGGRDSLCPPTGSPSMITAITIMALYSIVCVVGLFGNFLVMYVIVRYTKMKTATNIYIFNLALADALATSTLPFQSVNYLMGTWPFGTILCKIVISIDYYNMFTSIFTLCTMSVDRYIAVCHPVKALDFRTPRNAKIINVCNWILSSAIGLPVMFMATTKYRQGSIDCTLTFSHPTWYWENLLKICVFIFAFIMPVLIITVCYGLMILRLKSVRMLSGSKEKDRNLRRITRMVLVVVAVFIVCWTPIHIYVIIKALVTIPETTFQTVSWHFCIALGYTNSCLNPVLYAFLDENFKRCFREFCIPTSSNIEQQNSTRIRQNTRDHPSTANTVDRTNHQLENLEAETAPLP

[5] = molecular target: Delta-type opioid receptor (Homo sapiens, UniProt P41143); assay: Displacement of [3H]DPN from recombinant human delta opioid receptor expressed in CHOK1 cell membranes; procedure, shortened: as §3
Sequence of Delta-type opioid receptor (P41143 whole entry): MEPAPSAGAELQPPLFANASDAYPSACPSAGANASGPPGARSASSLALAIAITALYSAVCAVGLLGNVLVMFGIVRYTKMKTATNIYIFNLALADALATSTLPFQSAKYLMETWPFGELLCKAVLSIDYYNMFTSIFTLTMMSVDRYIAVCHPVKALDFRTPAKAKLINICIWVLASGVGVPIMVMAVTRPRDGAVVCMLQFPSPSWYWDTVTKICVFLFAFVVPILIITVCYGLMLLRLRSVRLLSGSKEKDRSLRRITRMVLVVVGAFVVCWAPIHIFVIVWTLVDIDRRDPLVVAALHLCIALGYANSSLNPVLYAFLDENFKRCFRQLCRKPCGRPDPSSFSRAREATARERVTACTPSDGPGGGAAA

Liver [6] = assay: as §1; type: ADME, microsome; details: microsomes
Liver [7] = assay: as §4; type: ADME, Canis lupus familiaris, microsome; details: microsomes
[8] = as §2; type: ADME, microsome; details: liver microsomes

SMILES | half-life [1] | t1/2 (Liver [2]) | Ki [3] | half-life [4] | Ki (Mu-type opioid receptor) | Ki [5] | t1/2 (Liver [6]) | t1/2 (Liver [7]) | half-life [8]
NC(=O)c1cccc(C2C[C@H]3CC[C@H](C2)N3CC(O)Cc2ccccc2)c1 (relative stereo) | > 90 min | 31 min | 0.316 nM | > 90 min | 0.251 nM | 3.98 nM |  |  | 
CCCCCCCN1[C@@H]2CC[C@@H]1CC(c1cccc(C(N)=O)c1)C2 (some centres not stated) |  | 7 min |  |  | 31.6 nM | 501 nM | 10 min | 2 min | 
NC(=O)c1cccc(C2C[C@H]3CC[C@H](C2)N3CC(O)Cc2ccccc2)c1 (stereo in doubt; 31b) |  | 14 min | 79.4 nM |  | 31.6 nM | 501 nM |  | 59 min | 
CCCCCCCN1[C@@H]2CC[C@@H]1CC(c1cccc(C(N)=O)c1)C2 (relative stereo) |  | > 90 min | 0.398 nM |  | 0.398 nM | 3.16 nM | 40 min | 20 min | 
NC(=O)c1cccc(C2C[C@H]3CC[C@H](C2)N3CCCc2ccccc2)c1 (relative stereo; 24a) | > 90 min | > 90 min | 0.158 nM |  | 0.126 nM | 1.26 nM |  | > 90 min | 
CCCCCCCN1[C@@H]2CC[C@@H]1CC(c1cccc(O)c1)C2 (relative stereo; 17b) |  | 2 min | 25.1 nM |  | 20 nM | 251 nM | 2 min | 9 min | 
CC(C)(C)c1ccc(CN2[C@@H]3CC[C@@H]2CC(c2cccc(C(N)=O)c2)C3)cc1 (relative stereo; 28a) | > 90 min |  | 0.1 nM | > 90 min | 0.1 nM | 1.58 nM |  |  | > 90 min
NC(=O)c1cccc(C2C[C@H]3CC[C@H](C2)N3Cc2c(F)cccc2F)c1 (relative stereo; 26b) |  | 74 min | 398 nM |  | 1260 nM | 5010 nM |  |  | 
NC(=O)c1cccc(C2C[C@H]3CC[C@H](C2)N3CCCc2ccccc2)c1 (relative stereo; 24b) |  | 11 min |  |  | 15.8 nM | 200 nM |  | 18 min | 
NC(=O)c1cccc(C2C[C@H]3CC[C@H](C2)N3CC(=O)C2CCCCC2)c1 (relative stereo; 30b) |  | 81 min | 20 nM |  | 15.8 nM | 398 nM |  | 9 min | 
NC(=O)c1cccc(C2C[C@H]3CC[C@H](C2)N3CCCCN2C(=O)c3ccccc3C2=O)c1 (relative stereo; 29a) | > 90 min |  | 3.16 nM | 18 min | 1.58 nM | 79.4 nM |  |  | > 90 min
NC(=O)c1cccc(C2C[C@H]3CC[C@H](C2)N3Cc2c(F)cccc2F)c1 (relative stereo; 26a) | > 90 min | 26 min | 15.8 nM | > 90 min | 31.6 nM | 316 nM |  |  | 
O=C1c2ccccc2C(=O)N1CCCCN1[C@@H]2CC[C@@H]1CC(c1cccc(O)c1)C2 (relative stereo; 21b) |  | 21 min | 79.4 nM |  | 39.8 nM | 794 nM | 38 min | 12 min | 
Oc1cccc(C2C[C@H]3CC[C@H](C2)N3CCCc2ccccc2)c1 (relative stereo; 12a) | 15 min |  | 0.1 nM | 2 min | 0.1 nM | 0.794 nM |  |  | 2 min
